Assay outcomes from PubChem BioAssay.
E-sel inducer: induces E-selectin expression in human endothelial cells | HUVEC E-selectin immunofluorescence imaging; normalized: neutral wells 0, TNF-alpha wells 100 | activation, % at 7.58 µM | AID 686992 | P16581 | actives 0.37% (n = 260,000);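 active = mean E-selectin-positive cell signal at least 10% of the positive control, reached in at least 60% of replicates, without over 20% cell loss; inconclusive = no rule given, readout overlaps actives, possibly toxicity-flagged; inactive = the rest, including those meeting only one limit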
Target sequence (P16581 whole entry, looked up): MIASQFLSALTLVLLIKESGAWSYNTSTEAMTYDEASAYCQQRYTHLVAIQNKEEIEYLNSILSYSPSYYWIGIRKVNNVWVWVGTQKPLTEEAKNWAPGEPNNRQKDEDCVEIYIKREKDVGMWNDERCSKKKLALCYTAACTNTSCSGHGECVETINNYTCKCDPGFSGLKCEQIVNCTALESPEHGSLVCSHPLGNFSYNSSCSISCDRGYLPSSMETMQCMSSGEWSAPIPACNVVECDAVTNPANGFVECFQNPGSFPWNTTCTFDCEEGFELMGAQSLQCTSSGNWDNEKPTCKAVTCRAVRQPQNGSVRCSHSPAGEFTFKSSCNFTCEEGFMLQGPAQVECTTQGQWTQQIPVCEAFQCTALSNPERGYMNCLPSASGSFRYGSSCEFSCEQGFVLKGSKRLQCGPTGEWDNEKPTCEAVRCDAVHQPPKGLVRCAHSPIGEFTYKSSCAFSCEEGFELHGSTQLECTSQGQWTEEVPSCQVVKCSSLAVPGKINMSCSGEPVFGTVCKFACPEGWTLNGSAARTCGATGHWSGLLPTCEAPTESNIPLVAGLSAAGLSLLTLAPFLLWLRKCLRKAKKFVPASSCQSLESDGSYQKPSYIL
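System: HUVEC, human umbilical vein endothelial cells; quantity: 3,000 cells/well; buffer or medium: EGM-2 medium, gelatin-coated wells; dosing: single-point compound dose; detection: immunofluorescence imaging; evaluation: % PE-positive cells; benchmarks: TNF-alpha, DMSO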
Ecoli rRNA inh: inhibits bacterial ribosomal RNA function over humanized ribosomes. GFP signal change (wild-type ribosome), % (concentration not given with the values). AID 720706. E. coli WT GFP vs humanized-ribosome RFP mutants, fluorescence, 24 h; stronger effect = lower value; DMSO median 0, no signal -100. actives 1.6% (n = 350,000);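 active = significant combined selectivity score with lowered wild-type GFP, culture density cut under 30%, mutant RFP and density less affected; inactive = any of these conditions unmet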
Xi reactivation: activators of X-chromosome reactivation in mouse fibroblasts. XiGFP mouse fibroblasts, % GFP-positive cells imaging, 3 d; cells co-treated with 5-aza-dC sensitizer; scaled so ellipticine positive control = 100%. activation, % at 7.58 µM. actives 0.055% (n = 360,000);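 active = mean normalized replicate activation at least 10% and every replicate at or above 10%; inconclusive = only one of the two criteria met; inactive = mean below 10% and not all replicates reach 10%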
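Material: XiGFP fibroblasts, SV40-immortalized; Buffer or medium: DMEM containing 5-aza-dC; Compound dosing: single point; Times: 3 days compound exposure.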
PglD DTNB: inhibitors of Campylobacter jejuni PglD acetyltransferase; purified PglD enzyme, DTNB colorimetric CoA detection; inhibition, % at 12.5 µM; actives 0.098% (n = 360,000); in the data active = inhibition above about 16%, passing the limit was not always enough; inconclusive = no clear call, values can overlap the other calls
RAD54 inh: RAD54 (human) branch migration inhibition | Q92698 | RAD54 Holliday junction branch migration, FAM/BHQ fluorescence | inhibition, % at 10.4 µM | actives 0.14% (n = 360,000);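 active = mean normalized replicate activity at least 40 and at least half of replicates scoring 40 or more; inconclusive = only one of the two criteria met; inactive = mean below 40 and under half of replicates reaching 40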;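 note: inhibitors cause a drop in the FAM fluorescence signal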
RAD52 anneal inh: inhibitors of human RAD52 DNA annealing; inhibition, % at 18.7 µM; P43351; recombinant RAD52 DNA annealing, FRET fluorescence; actives 0.46% (n = 360,000);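 active = every replicate showing at least 50% inhibition; inconclusive = mean inhibition at least 50% but not in every replicate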
Each line names hits and unclear results; the compound was inactive in the other large screens; ! = not confirmed by another sample. Shown are actives, neighbours in structure and some others; about 2% of the full set was active somewhere.

Nc1[nH]n2c(=O)cc(-c3ccccc3)nc2c1N=Nc1ccc(S(N)(=O)=O)cc1	Ecoli rRNA inh -24 (no result: E-sel inducer, PglD DTNB, RAD54 inh)
CCOC(=O)Nc1ccc(C(=O)Oc2ccccc2)c(O)c1	Ecoli rRNA inh -32 (no result: E-sel inducer, Xi reactivation)
Cc1[nH]c2ccccc2c1/C=N\NC(=O)c1ccccc1Cl	none
CCOc1ccc(/C(O)=C2/C(=O)C(=O)N(c3ncccn3)C2c2ccc(Cl)cc2)cc1 (stereo unspecified)	Ecoli rRNA inh -32
CC(C)NC(=O)N(C)C[C@@H]1Oc2ccc(NS(=O)(=O)c3cccs3)cc2CC(=O)N([C@@H](C)CO)C[C@H]1C	E-sel inducer 29
COc1ccccc1C#Cc1ccc([C@H]2[C@H]3CN(C(=O)C4CCCC4)CCCCN3[C@H]2CO)cc1	none (no result: E-sel inducer, Ecoli rRNA inh, Xi reactivation)
O=C(C[C@@H]1CC[C@H]2[C@@H](COC[C@@H](O)CN2Cc2ccccc2F)O1)N1CCc2ccccc2C1	none
CC1CCN(Cc2cc(=O)oc3ccc4ccccc4c23)CC1	Ecoli rRNA inh -23 (no result: PglD DTNB, RAD54 inh)
CC1(C)Cc2c(sc3ncnc(NNC(=S)NCc4ccccc4)c23)CO1	Ecoli rRNA inh -34.0 (no result: E-sel inducer, PglD DTNB, RAD54 inh)
O=C(C[C@@H]1CC[C@@H]2[C@H](COC[C@@H](O)CN2C(=O)Nc2cccc(Cl)c2)O1)NCc1ccccc1F	none
Cc1ccc(C(=O)Nc2ccc(O)cc2C(=O)O)cc1C	Ecoli rRNA inh -25.1 (no result: E-sel inducer, Xi reactivation)
CCC1(C)Cc2c(C#N)c(SC)nc(N3CCOCC3)c2CO1 (stereo unspecified)	Ecoli rRNA inh -39.9
CCOC(=O)c1c(C)[nH]c(C(=O)C(C)OC(=O)c2cnc(C)cn2)c1C (stereo unspecified)	Ecoli rRNA inh -26 (no result: E-sel inducer)
C[C@H]1CN([C@@H](C)CO)C(=O)c2cccc(NS(C)(=O)=O)c2O[C@@H]1CN(C)C(=O)Nc1ccc2c(c1)OCO2	none
Cc1ccc2c(Cl)c(C)c(N3CCCC3)nc2n1	Ecoli rRNA inh -36
Cc1ccsc1/C=C1\CCC(C2CCCC2)C1=O (stereo unspecified)	Ecoli rRNA inh -22.7 (no result: E-sel inducer, PglD DTNB, RAD54 inh)
COc1cccc(CNC(=S)Nc2cccc(Cl)c2C)c1	none (no result: E-sel inducer)
CCOC(=O)[C@]12CCC=C1N(Cc1ccccc1)C(=O)[C@H](CC(=O)NCCC(C)C)C2	Ecoli rRNA inh -24 (no result: PglD DTNB, RAD54 inh)
CCOc1ccc(CN(C)CC(=O)NCc2ccccc2Cl)cc1	Ecoli rRNA inh -28 (no result: PglD DTNB, RAD54 inh)
C[C@H]1CN([C@@H](C)CO)C(=O)c2cc(NC(=O)Cn3cnnn3)ccc2O[C@H]1CN(C)Cc1ccc(Oc2ccccc2)cc1	E-sel inducer 139
CCC(C)[C@H](NS(=O)(=O)c1ccc(F)cc1Br)C(=O)OC (stereo partly specified)	none
Cc1nc2ccccn2c1C(=O)CSc1ccccc1	Ecoli rRNA inh -36.8 (no result: E-sel inducer, PglD DTNB, RAD54 inh)
CCOC(=O)c1cc(CC)sc1NC(=O)C1CC(=O)NN1Cc1ccccc1 (stereo unspecified)	none (no result: E-sel inducer, PglD DTNB, RAD54 inh)
COc1ccc(-c2noc(CSc3nnc(-c4ccccc4)n3C)n2)cc1	Ecoli rRNA inh -22 (no result: E-sel inducer, Xi reactivation)
COc1ccc(OC)c(-c2nnc3n2N=C(c2ccc(OC)c(OC)c2)CS3)c1	Ecoli rRNA inh -19
O=C(O)CSc1nnc(-c2ccccc2Br)n1-c1cccc(C(F)(F)F)c1	E-sel inducer inconclusive, Ecoli rRNA inh -24 (no result: PglD DTNB, RAD54 inh)
CCn1c(SCC(=O)N(C)C2CCCCC2)nc2cc(S(N)(=O)=O)ccc21	none (no result: Ecoli rRNA inh)
O=C(NC[C@@H]1CC[C@H]2[C@H](CN2Cc2cccc(Cl)c2)O1)C1CCC1	none (no result: E-sel inducer, Ecoli rRNA inh, Xi reactivation, PglD DTNB, RAD54 inh)
CCc1ccc(C2=CC(c3cc(Br)ccc3F)n3ncnc3N2)cc1 (stereo unspecified)	none (no result: E-sel inducer, Ecoli rRNA inh, Xi reactivation, RAD52 anneal inh)
COc1ccc(S(=O)(=O)Nc2cccc3c2O[C@H](CN(C)S(C)(=O)=O)[C@H](C)CN([C@H](C)CO)C3=O)cc1	none
CN(CC(=O)Nc1cccc(F)c1)CC(=O)Nc1ccccc1-c1ccccc1	none (no result: PglD DTNB, RAD54 inh)
COc1cccc(CNC(=S)Nc2cc(C)ccc2C)c1	Ecoli rRNA inh -25.9
O=C(Nc1cscc1S(=O)(=O)c1ccccc1)c1ccccc1Cl	Ecoli rRNA inh -21.8
COc1ccc(NC(=O)N2CCCCN3[C@H](C2)[C@@H](c2ccc(C#Cc4ccccc4)cc2)[C@@H]3CO)cc1	RAD52 anneal inh 82 (no result: E-sel inducer, Ecoli rRNA inh, Xi reactivation)
Cc1noc(C)c1NC(=O)N(C)C[C@H]1Oc2ccc(NC(=O)Cn3cnnn3)cc2C(=O)N([C@H](C)CO)C[C@H]1C	none
CN(CC(=O)Nc1ccc(F)cc1)C(=O)Cn1c(=O)oc2ccccc21	none (no result: E-sel inducer)
C[C@@H]1CCCCO[C@H](CN(C)CC2CC2)[C@H](C)CN([C@@H](C)CO)C(=O)c2cc(NC(=O)Nc3ccccc3)ccc2O1	RAD52 anneal inh 57
CC(C)NC(=O)Nc1ccc2c(c1)CC(=O)N([C@H](C)CO)C[C@@H](C)[C@H](CN(C)S(=O)(=O)c1cccs1)O2	none
C[C@@H]1CN([C@H](C)CO)C(=O)c2cc(NC(=O)Nc3ccc(F)cc3)ccc2O[C@H]1CN(C)S(=O)(=O)c1cccs1	E-sel inducer 39
COc1ccc(CNC(=O)N(C)C[C@@H]2OCc3ccccc3-c3c(n(C)c4ccccc34)C(=O)N([C@H](C)CO)C[C@@H]2C)cc1	none
COc1cc(OC)cc(C(=O)N[C@H](C(=O)OCC(=O)Nc2ccc(C)cc2C)C(C)C)c1	none (no result: E-sel inducer)
O=C(C[C@@H]1CC[C@H]2[C@@H](COC[C@@H](O)CN2S(=O)(=O)c2ccc(F)cc2)O1)NCC1CCCCC1	RAD52 anneal inh 70
N#Cc1ccc(-c2ccc(C3[C@@H]4CN(C(=O)Nc5ccc(C(F)(F)F)cc5)C[C@H]3N4)cc2)cc1 (stereo partly specified)	RAD52 anneal inh 79.9! (no result: PglD DTNB, RAD54 inh)
O=C(/C=C/c1cccc(Br)c1)c1ccc2c(c1)OCO2	none (no result: E-sel inducer)
CC(=O)N1[C@@H]2CN(C(=O)c3ccc(F)cc3)c3ccccc3[C@@H]2[C@@H]1CO	none (no result: RAD52 anneal inh)
Cn1cccc1/C=C1\SC(=S)N(NC(=O)c2ccccc2O)C1=O	Ecoli rRNA inh -28.1 (no result: PglD DTNB, RAD54 inh)
O=C(N/N=C/c1ccccc1C(F)(F)F)c1ccc(O)cc1	Ecoli rRNA inh -29.1 (no result: E-sel inducer, PglD DTNB, RAD54 inh)
